In PMC3753066 (Nature methods, 2013):
≈ marks a conversion by molar mass, not a printed value. Starred links: 1 amine or outer side, 2 acyl side, 3 side chain; linkers in the order of their positions; H or OH if unused. Non-standard residues stand in square brackets, D forms with d. Residues, ends and D or L forms follow the SMILES beside them. X1 = CCCCCCCC[C@@H](C(=O)[*:2])N(C)[*:1]; Gly(octyl) = CCCCCCCC[C@H](N)C(=O)O; NMeL = CN[C@@H](CC(C)C)C(=O)O

Assays:
[1] = Water solubility of the peptides; assay type: physicochemical
MsbA = MsbA (Escherichia coli, UniProt P60752); assay: MsbA ATPase activity and stability in BPs or detergent; assay type: biochemical, E. coli; conditions: for ATPase activity of MsbA solubilized in the reagent: measured in triplicate at 37 °C, 20 mM Tris pH 7.5, 20 mM NaCl, 0.2–0.5 mg/mL
Chain of MsbA (P60752 whole entry): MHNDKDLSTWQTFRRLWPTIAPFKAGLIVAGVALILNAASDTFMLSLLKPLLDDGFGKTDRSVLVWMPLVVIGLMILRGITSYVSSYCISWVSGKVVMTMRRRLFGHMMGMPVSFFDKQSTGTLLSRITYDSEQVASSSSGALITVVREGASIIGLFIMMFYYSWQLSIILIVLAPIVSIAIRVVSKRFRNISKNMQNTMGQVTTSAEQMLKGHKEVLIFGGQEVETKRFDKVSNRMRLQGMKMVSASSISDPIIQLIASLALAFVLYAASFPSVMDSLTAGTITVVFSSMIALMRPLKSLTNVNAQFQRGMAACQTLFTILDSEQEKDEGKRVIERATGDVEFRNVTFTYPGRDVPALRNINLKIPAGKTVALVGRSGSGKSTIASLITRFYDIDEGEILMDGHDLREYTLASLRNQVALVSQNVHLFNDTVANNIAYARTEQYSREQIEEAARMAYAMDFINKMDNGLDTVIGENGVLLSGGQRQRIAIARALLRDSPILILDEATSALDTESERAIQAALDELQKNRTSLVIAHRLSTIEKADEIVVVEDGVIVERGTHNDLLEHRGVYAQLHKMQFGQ
Outline: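 E. coli MsbA purified in UDM, then mixed with peptide at 50:1–100:1 molar ratio (peptide:protein). Detergent was removed by dialysis (6 kDa cutoff, 4 °C, 1–2 days, TLC-monitored) and the supernatant kept after 300,000 × g, 2 h, 4 °C. Comparison preparations were in UDM, LMNG, Amphipol A8-35 (5:1 w/w) or MSP1D1/DMPC nanodiscs. Samples (0.2–0.5 mg/mL) were held at RT up to 40 days, with linked-enzyme ATPase read-out, means ± standard error.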

CCCCCCCC[C@H](NC(C)=O)C(=O)N[C@@H](CO)C(=O)N[C@@H](CC(C)C)C(=O)N[C@@H](CO)C(=O)N(C)[C@@H](CC(C)C)C(=O)N[C@@H](CC(=O)O)C(=O)N[C@@H](CCCCCCCC)C(=O)N[C@@H](CC(=O)O)C(N)=O [BP-1] (Ac-[Gly(octyl)]SLS[NMeL]D[Gly(octyl)]D-NH2)
solubility [1]: ~3000 µM (≈ 3130 µg/mL) | change of MsbA ATPase activity on incubation (MsbA; 40 days of incubation at RT): little change | ATPase activity of MsbA solubilized in the reagent (MsbA): ~ 4 μmol/min/mg

CCCCCCCC[C@H](NC(C)=O)C(=O)N[C@@H](CO)C(=O)N(C)[C@@H](CC(C)C)C(=O)N[C@@H](CO)C(=O)N(C)[C@@H](CC(C)C)C(=O)N[C@@H](CC(=O)O)C(=O)N[C@@H](CCCCCCCC)C(=O)N[C@@H](CC(=O)O)C(N)=O [BP-2] (Ac-[Gly(octyl)]S[NMeL]S[NMeL]D[Gly(octyl)]D-NH2)
solubility [1]: ~3000 µM (≈ 3170 µg/mL)

CCCCCCCC[C@H](NC(C)=O)C(=O)N[C@@H](CO)C(=O)N(C)[C@@H](CC(C)C)C(=O)N[C@@H](CO)C(=O)N(C)[C@@H](CC(C)C)C(=O)N[C@@H](CC(=O)O)C(=O)N(C)[C@@H](CCCCCCCC)C(=O)N[C@@H](CC(=O)O)C(N)=O [BP-3] (Ac-[Gly(octyl)]S[NMeL]S[NMeL]D[X1]D-NH2)
solubility [1]: ~1000 µM (≈ 1070 µg/mL)

CCCCCCCCCCCO[C@@H]1O[C@H](CO)[C@@H](O[C@H]2O[C@H](CO)[C@@H](O)[C@H](O)[C@H]2O)[C@H](O)[C@H]1O [UDM, β-D-undecylmaltoside, reference compound]
ATPase activity of MsbA solubilized in the reagent (MsbA): 2.2 µmol/min/mg | loss of MsbA ATPase activity (MsbA; within the first day of incubation at RT, accompanied by protein precipitation): ~ 80%
